Source: ChEMBL document CHEMBL1136771, “Differential binding modes of diacylglycerol (DAG) and DAG lactones to protein kinase C (PK-C)” (J Med Chem, 2003)

experiment: Partition coefficient (logP); format: physicochemical; conditions: octanol/water
Outline: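 Octanol/water log P was calculated, not measured, using a fragment-based atom/fragment-contribution estimation program applied to each ligand structure.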

Q: With `CC(C)C(CC(=O)OC[C@H](CO)OC(=O)CC(C(C)C)C(C)C)C(C)C` as the molecule, how does the logP read?
A: The logP was 5.8.

Q: With `CC(C)C/C=C1/CC(CO)(COC(=O)CC(C(C)C)C(C)C)OC1=O` (stereo not given) as the molecule, how does the logP read?
A: The logP was 4.1.

Q: Which logP does the source give for `CC(C)=C1CC(CO)(COC(=O)CC(C(C)C)C(C)C)OC1=O` (stereo not given) here?
A: The logP was 3.2.

Q: Which logP does the source give for `CC(C)C(=CC(=O)O[C@@H](CO)COC(=O)CC(C(C)C)C(C)C)C(C)C` here?
A: The logP was 5.7.

Q: Which logP does the source give for `CC(C)CC(=O)OCC1(CO)CC(=C(C(C)C)C(C)C)C(=O)O1` (stereo not given) here?
A: The logP was 3.2.

Q: For `CC(C)CC(=O)OCC1(CO)C/C(=C/CC(C(C)C)C(C)C)C(=O)O1` (stereo not given), which logP is on record?
A: The logP was 4.1.

Q: With `CC(C)C/C=C1\CC(CO)(COC(=O)CC(C(C)C)C(C)C)OC1=O` (stereo not given) as the molecule, how does the logP read?
A: Its logP is 4.1.

Q: Which logP does the source give for `CC(C)CC(=O)OCC1(CO)C/C(=C\CC(C(C)C)C(C)C)C(=O)O1` (stereo not given) here?
A: The logP was 4.1.

Q: For `CC(C)=CC(=O)O[C@@H](CO)COC(=O)CC(C(C)C)C(C)C`, which logP is on record?
A: Its logP is 3.9.

Q: With `CC(C)CC(=O)OC[C@H](CO)OC(=O)C=C(C(C)C)C(C)C` as the molecule, how does the logP read?
A: The logP was 3.9.
